ANO1 activ = activates or potentiates the mouse TMEM16A chloride channel | Q8BHY3 | B-score at 10 µM | HEK293 TMEM16A/YFP-H148Q/I152L, iodide quench fluorescence; active compounds read low | 340,000 tested, 0.3% active;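 active means fluorescence-ratio B-score plate-corrected deviation score at least 3 library SD below zero, with starting fluorescence score within 5 deviations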;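 further: channel opened by trigger with iodide after compound preincubation; score built on the fluorescence ratio of max minus min over baseline; more negative score means more quench and so TMEM16A activation or potentiation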
DNA FID counter = displaces DNA intercalator in HCV helicase counter-screen | 290,000 tested, 0.17% active | inhibition, % at 7.9 µM | DNA fluorescent intercalator displacement, fluorescence; in the data active means inhibition above about 37%;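 further: 0% = vehicle and 100% = reference compound; higher means more ethidium bromide displaced from hairpin DNA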
TMEM16A inh = inhibitors of mouse TMEM16A calcium-activated chloride channel. Q8BHY3. normalized B-score (activity score, 25-100; higher = stronger inhibition) at 10 µM. 310,000 tested, 1.2% active. HEK293 TMEM16A/YFP iodide influx fluorescence, ionomycin;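 active means ratio plate-corrected score three or more library SD toward inhibition, starting fluorescence score within five deviations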;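 further: score derived from kinetic fluorescence span divided by baseline fluorescence per well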
Apaf-1 inh = blocks human Apaf-1 apoptosome activity; inhibition, % at 20 µM; O14727; reconstituted apoptosome caspase-3 activity, DEVD-Rh110 fluorescence; 330,000 tested, 0.71% active; active means inhibition of at least 40% at 20 µM;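 further: plate controls were DMSO wells for no effect and DEVD-CHO caspase inhibitor wells for full effect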
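Material: reconstituted apoptosome with Apaf-1, cytochrome c, caspase-9, procaspase-3, dATP / Buffer or medium: pH 7.5 Hepes buffer with CHAPS, BSA, DTT / Also added: cytochrome c with DEVD-Rh110 / Schedule: compound with Apaf-1, dATP, procaspase-3 30 min, then 50 min reaction, room temperature / Technique: rhodamine 110 fluorescence at Ex 480/Em 540 nm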
UBC13 inh = inhibitors of human UBC13 polyubiquitin chain formation; P61088; TR-FRET; inhibition, % at 20 µM; 330,000 tested, 0.47% active; AID 485273; in the data active means inhibition above about 45%, passing the limit was not always enough; inconclusive means no clear call, values can overlap the other calls
Target sequence (P61088 whole entry, looked up): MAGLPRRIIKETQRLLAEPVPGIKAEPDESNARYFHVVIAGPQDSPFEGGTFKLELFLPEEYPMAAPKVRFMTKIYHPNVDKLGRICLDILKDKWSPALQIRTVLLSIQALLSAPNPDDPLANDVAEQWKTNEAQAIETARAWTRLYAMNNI
Casp3 counter = inhibits human caspase-3 in UBC13 counter-screen | shares compounds with UBC13 inh | inhibition, % at 20 µM | Recombinant caspase-3, Caspase-Glo 3/7 luminescence, 60 min | 1,400 tested, 4% active | AID 488856;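 active means mean inhibition across replicates above about 26%, limit read from the data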;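 further: plate controls were DMSO with caspase-3 for no effect and DMSO wells lacking enzyme for full effect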
Target sequence (P42574 whole entry, looked up): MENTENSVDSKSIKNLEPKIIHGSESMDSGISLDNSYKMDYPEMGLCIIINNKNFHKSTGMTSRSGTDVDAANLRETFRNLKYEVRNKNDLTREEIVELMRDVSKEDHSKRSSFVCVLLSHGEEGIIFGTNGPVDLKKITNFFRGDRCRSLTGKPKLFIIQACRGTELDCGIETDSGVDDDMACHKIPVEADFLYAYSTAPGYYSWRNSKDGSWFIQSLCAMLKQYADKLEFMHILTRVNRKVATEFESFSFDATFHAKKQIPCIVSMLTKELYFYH
UBC13 conf = confirmation of human UBC13 polyubiquitin inhibitors; shares compounds with UBC13 inh; UBC13 polyubiquitination, TR-FRET, biochemical; inhibition, % at 10 µM; 1,400 tested, 68% active; AID 488859; in the data active means inhibition above about 45%; inconclusive means no clear call, values can overlap the other calls
An asterisk follows results filed as active; i = inactive; u = inconclusive; x = no result given. In the library only some 2.4% were active in any assay of this set; here they are far more common.

SMILES	ANO1 activ	DNA FID counter	TMEM16A inh	Apaf-1 inh	UBC13 inh	Casp3 counter	UBC13 conf
CN1CCc2c(sc3c2C(=O)NC(c2cn(Cc4ccccc4)c4ccccc24)N3)C1 (configuration not stated)	i	-3	i	17	51*	-2	64*
Cc1ccc(-n2nc3c4c(cccc4c2=O)-c2ccccc2-3)cc1	i	3	i	16	46*	8	39
COC(=O)c1sccc1NC(=O)c1cc2c(s1)CCCC2	i	-1	i	3	46*	58*	20
Cc1ccc(O)c(NC(=O)c2cc([N+](=O)[O-])ccc2Cl)c1	i	7	i	8	-1	x	x
COc1ccc(C[C@H]2CN3C(=NC[C@H]3Cc3ccccc3)N2CCNC(=O)CCC2CCCCC2)cc1	i	9	i	31	66*	0	62*
CCS(=O)c1ccccc1C(=O)OC(C)C(=O)Nc1ccc(S(=O)(=O)N2CCCC2)cc1 (configuration not stated)	i	x	i	11	3	x	x
COc1ccc(S(=O)(=O)N2CCCC2)cc1NC(=O)c1ccccc1F	i	-11	i	-3	21	x	x
Cc1ccc(S(=O)(=O)Nc2ccc(Cl)cc2C(=O)c2ccc(F)cc2)cc1	i	-8	i	23	0	x	x
C/C(=N\NC(=O)CSCc1ccc([N+](=O)[O-])cc1)c1ccccc1O	i	0	i	8	84*	-1	95*
COc1ccc([N+](=O)[O-])cc1NC(=O)CCSCCc1ccccn1	i	0	i	-8	7	x	x
C/C(Cl)=C\Cn1c(O)c(N=NC(N)=S)c2cc(Br)ccc21	i	5	i	10	-7	x	x
CC[C@@H](C)[C@H](CN[C@H](CNC)C(C)C)NC[C@@H](C)c1ccc(CC(C)C)cc1	i	29	i	9	89*	-2	72*
C#CCOCCOCCOCCNc1nc(N2CCN(C(=O)[C@H](CCC(=O)O)n3cc(C(N)Cc4ccc(O)cc4)nn3)CC2)nc(N2CCN(C(=O)[C@H](CCCCN)n3cc(C(N)[C@H](C)CC)nn3)CC2)n1 (some centres not stated)	x	x	x	-2	-7	x	x
CCN(c1ccccc1C(=O)O)S(=O)(=O)c1ccc2[nH]c(=O)[nH]c2c1	i	-5	i	-2	0	x	x
CCOC(=O)CSc1nc2ccccc2c(=O)n1NC(=O)c1ccccc1	i	-12	i	0	48*	6	39
Cc1ccc(N(C(=O)c2snc(C(N)=O)c2N)C(C(=O)NCCC(C)C)c2ccco2)cc1 (configuration not stated)	i	-29	i	21	74*	-2	62*
O=C(CCCCn1c(=O)c2ccccc2n(Cc2ccccc2F)c1=O)NC1CCN(Cc2ccccc2)CC1	i	-11	i	4	100*	0	107*
CSCCC(NC(=O)c1ccccc1Br)C(=O)NCC(C)(C)N1CCOCC1 (configuration not stated)	i	x	i	10	-7	x	x
Cc1cccc(NNC(=O)c2c(F)cccc2Cl)c1	i	1	i	-12	6	x	x
CC(C)(C)c1ccc(-n2ncc3c2CCCC3NC(=O)c2ccncc2)cc1 (configuration not stated)	i	-22	i	2	3	x	x
O=C1CC(c2ccsc2)c2ccc3ccccc3c2N1 (configuration not stated)	i	-23	i	9	6	x	x
COC(=O)C1=C(C)N(Cc2ccccc2)C(=NCc2cccc(C(F)(F)F)c2)N[C@H]1c1cccc(F)c1	i	31	i	37	97*	-4	84*
CCC(=O)NC(c1ccco1)c1cc(Cl)c2ccccc2c1O (configuration not stated)	i	x	x	5	35	x	x
O=C(Cc1nnc(NC(=O)Nc2ccccc2F)s1)NCc1ccccc1	i	-5	i	-6	0	x	x
Cn1c(Cn2c(C(F)(F)F)nc3ccccc32)nc2ccccc21	i	2	i	3	6	x	x
SMILES	ANO1 activ	DNA FID counter	TMEM16A inh	Apaf-1 inh	UBC13 inh	Casp3 counter	UBC13 conf
CCSc1nc(-c2ccccc2)c2cc(Cl)ccc2n1	i	1	i	7	49*	-3	u
c1ccc(-c2cc(-c3nnc4n3N=C(c3ccc5ccccc5c3)CS4)[nH]n2)cc1	i	-14	i	17	-21	x	x
Cc1cc(Cl)ccc1OCC(=O)NC(=S)Nc1ccccc1N1CCOCC1	i	-1	i	1	-8	x	x
Cc1ccc(/C(N)=N/OC(=O)CN(C)S(=O)(=O)c2ccc(C)cc2)cc1	i	-28	i	27	0	x	x
CCCCN1C(=N)N([C@@H](CCC)CN2CCC[C@H]2CN2C(N)=NC[C@H]2CC(C)C)C[C@H]1Cc1ccccc1	x	x	x	17	51*	2	38
CCCCCCn1nc(C(=O)OCC(=O)NC2CCS(=O)(=O)C2)c2ccccc2c1=O (configuration not stated)	i	-20	i	2	-21	x	x
Cc1ccc(S(=O)(=O)N2CCN(c3ccnc4cc(Cl)ccc34)CC2)cc1C	i	-13	i	34	5	x	x
CCOC(=O)c1nn(-c2ccccc2)c(=O)cc1OCC(=O)Nc1cc(C)ccc1OC	i	x	i	-57	48*	-5	u
Nc1c(C(=O)c2ccc(Cl)cc2)sc2nsc(SCCN3CCOCC3)c12	i	-13	i	-2	-6	x	x
Cc1ncc(CO)c(/C=N/NC(=S)Nc2ccc(Cl)c(Cl)c2)c1O	i	4	i	-16	51*	-2	28
CCCCN(CC)CCCNC(=O)c1cc2c(=O)n(CC)c3ccccc3c2s1	i	9	i	5	50*	4	62*
Cc1cc(NC(=O)CSc2nc3ccccc3c(=O)n2CCCC(=O)NCc2ccccc2)n[nH]1	i	-26	i	11	10	x	x
CCc1ccc(N(C(=O)c2snc(C(N)=O)c2N)C(C(=O)NC2CCCC2)c2ccco2)cc1 (configuration not stated)	i	-37	i	8	63*	0	67*
Cc1cc(C)c2nc(NCCCNC(=S)NCCCN(C)C)c(C#N)cc2c1	i	21	i	9	50*	5	42
NC(=O)c1ccc(NC(=O)CCc2nc3ccccc3s2)cc1	i	-12	i	-3	-5	x	x
CCCCN1C2CCCC1CC(NC(=O)C1CCCCC1)C2 (configuration not stated)	i	2	i	6	2	x	x
COc1ccccc1NC(=O)c1cc(S(=O)(=O)N2CCCCCC2)ccc1F	i	-30	i	21	68*	-4	90*
CN(C)CCn1cnc2c(c1=N)C(c1ccccc1)c1ccc3ccccc3c1O2 (configuration not stated)	i	35	i	26	48*	1	56*
CC(C)c1cc(C(=O)NCCc2ccccc2)no1	i	-7	i	-22	16	x	x
Cc1ccc(C(C(=O)Nc2ccc3c(c2)OCO3)N(C)C(=O)/C=C\c2ccc3c(c2)OCO3)cc1 (configuration not stated)	i	-16	i	24	-7	x	x
